Screening results (PubChem)
Many of the other results were omitted from the sample, so hits are more common in it than they were.
L major viab: Leishmania major promastigote growth inhibition, primary screen; Leishmania major promastigotes, resazurin fluorescence viability; inhibition, % at 10 µM; 9% of 200,000 active; AID 1063, 2008;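 further: promastigotes grown with compound for 44 hours at 28 °C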
ABCG2 inh: ABCG2 efflux pump inhibitors, primary screen, multiplex with ABCB1, IgMXP3 cells, flow cytometry. 0.1% of 190,000 active. JC-1 efflux. Broad substrate specificity ATP-binding cassette transporter ABCG2 (Homo sapiens), Q9UNQ0. inhibition, % at 6.6 µM;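 active means inhibition above 80%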;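 further: 0% = DMSO and 100% = nicardipine control wells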
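System: two drug-resistant human cell lines, ABCG2 and ABCB1; controls: nicardipine high and DMSO low controls; times: 10 min exposure at 25 °C with rotation, no wash; detection: flow cytometry of retained JC-1 fluorescence; read-out basis: percent efflux inhibition, scaled nicardipine 100% to DMSO 0%; doses: one concentration, 6.6 µM final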
GSH bead fluor: compound fluorescence on glutathione beads, profiling panel, artefact control, biophysical, 488/530 nm, flow cytometry; GSH beads flow cytometry, compound fluorescence 488/530 nm; active compounds read high; fluorescence (KMESF) at 10 µM; 0.25% of 190,000 active; in the data active means fluorescence above about 89;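 further: glutathione beads carrying GST-tagged Bcl family fusion proteins plus one bare bead set; values are compound well signal with DMSO vehicle wells as background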
PKD1 kinase inh: inhibitors of human PKD1 kinase, biochemical, fluorescence polarization. 0.056% of 200,000 active. inhibition, % (concentration not given with the values). Serine/threonine-protein kinase D1 (Homo sapiens), Q15139. PKD1 kinase fluorescence polarization assay. AID 797, 2007
ABCB1 inh: ABCB1 efflux pump inhibitors, primary screen, cell-based, multiplex, flow cytometry, ABCG2 counter-screen. ATP-dependent translocase ABCB1 (Homo sapiens), P08183. CCRF-Adr cells, JC-1 efflux. inhibition, % at 6.6 µM. 0.067% of 190,000 active. AID 1326, 2008; in the data active means inhibition above about 40%;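 further: 0% = vehicle and 100% = reference inhibitor; higher value means more JC-1 retained so stronger ABCB1 efflux block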
Target sequence (P08183 whole entry, looked up): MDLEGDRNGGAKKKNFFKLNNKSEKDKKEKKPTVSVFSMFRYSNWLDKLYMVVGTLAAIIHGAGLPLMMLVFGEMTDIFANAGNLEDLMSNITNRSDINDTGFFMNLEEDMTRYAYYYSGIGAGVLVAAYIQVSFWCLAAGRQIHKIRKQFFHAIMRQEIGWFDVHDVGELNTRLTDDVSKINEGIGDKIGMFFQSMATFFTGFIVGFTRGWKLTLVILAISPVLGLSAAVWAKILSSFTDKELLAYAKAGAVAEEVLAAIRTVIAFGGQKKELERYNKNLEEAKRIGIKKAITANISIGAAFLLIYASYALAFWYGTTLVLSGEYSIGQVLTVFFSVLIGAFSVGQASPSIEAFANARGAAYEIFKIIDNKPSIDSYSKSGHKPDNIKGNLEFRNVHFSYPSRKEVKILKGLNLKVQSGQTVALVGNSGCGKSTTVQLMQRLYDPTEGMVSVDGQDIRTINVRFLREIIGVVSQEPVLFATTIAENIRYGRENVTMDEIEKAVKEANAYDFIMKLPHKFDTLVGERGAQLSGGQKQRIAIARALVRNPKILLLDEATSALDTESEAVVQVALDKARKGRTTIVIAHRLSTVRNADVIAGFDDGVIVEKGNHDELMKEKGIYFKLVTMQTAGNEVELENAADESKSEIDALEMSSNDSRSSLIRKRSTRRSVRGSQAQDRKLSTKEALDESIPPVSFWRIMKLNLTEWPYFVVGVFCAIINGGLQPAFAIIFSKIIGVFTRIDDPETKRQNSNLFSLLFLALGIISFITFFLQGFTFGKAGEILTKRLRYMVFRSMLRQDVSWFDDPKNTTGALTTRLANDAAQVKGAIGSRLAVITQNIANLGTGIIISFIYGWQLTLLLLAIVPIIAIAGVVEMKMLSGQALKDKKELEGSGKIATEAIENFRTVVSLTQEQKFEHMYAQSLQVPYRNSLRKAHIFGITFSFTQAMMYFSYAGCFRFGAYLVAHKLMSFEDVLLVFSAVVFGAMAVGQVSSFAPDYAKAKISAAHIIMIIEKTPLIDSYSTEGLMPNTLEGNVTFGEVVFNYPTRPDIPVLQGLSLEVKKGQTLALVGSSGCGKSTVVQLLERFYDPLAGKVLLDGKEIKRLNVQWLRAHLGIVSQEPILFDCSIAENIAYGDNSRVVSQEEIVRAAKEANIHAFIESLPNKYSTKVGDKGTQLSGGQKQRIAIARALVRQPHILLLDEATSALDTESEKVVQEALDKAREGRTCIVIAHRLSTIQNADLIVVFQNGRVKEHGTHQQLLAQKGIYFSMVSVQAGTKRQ
Avidin bead fluor: green autofluorescence of compounds with avidin beads – biophysical, 488/530 nm, flow cytometry, artefact control, profiling panel. compound fluorescence 488/530 nm; active compounds read high. fluorescence (KMESF) at 10 µM. 0.38% of 220,000 active. AID 1775, 2009; in the data active means fluorescence above about 47
* hit, by the source's call; x = no result given. Unless noted, no stated cut-off is given here; in the data, active means inhibition above about 50%; inactive means the rest.

SMILES	L major viab	ABCG2 inh	GSH bead fluor	PKD1 kinase inh	ABCB1 inh	Avidin bead fluor
CC(=O)c1c(C)[nH]c(C(=O)CN2C(=O)NC(C)(CCC(C)C)C2=O)c1C (stereo not given)	-0.1	1.0	15	-4.6	-0.1	7
CCNS(=O)(=O)c1cccc(C(=O)c2c(C)cc3ccccn23)c1	-0.3	1.4	9	1.7	-0.2	4
O=C(c1ccco1)N1CCN(C(=O)C(Cc2ccccc2)NS(=O)(=O)c2cccs2)CC1 (stereo not given)	-6.0	0.1	14	-14.4	0.0	20
Cc1c(Cl)cccc1NC(=S)N1CCN(C(=O)C2CCCO2)CC1 (stereo not given)	-3.6	0.4	9	-3.6	-0.1	11
CN(c1cccc(NC(=O)c2ccc(N(C)S(=O)(=O)c3ccccc3)cc2)c1)S(C)(=O)=O	61.7*	1.4	22	2.1	0.4	8
CC(COc1cccc2ccccc12)CN1CCN(C)CC1 (stereo not given)	83.5*	8.1	18	-7.6	0.7	32
COc1ccc(CNC(=O)C2CCCN2)cc1OC (stereo not given)	-5.8	0.1	10	1.1	0.0	12
COc1ccc(Cl)cc1NC(=O)C(C)N1CCN(C/C=C/c2ccccc2)CC1 (stereo not given)	62.0*	6.5	20	-3.4	2.5	8
CCn1c(NCc2ccccc2Cl)nc2ccccc21	51.1*	1.4	17	-4.4	0.5	20
CC(=O)Nc1ccc(/C(C)=N/NS(=O)(=O)c2ccccc2)cc1	-2.0	5.5	12	4.3	0.9	14
O=C(Nc1ccc(Cl)cc1)c1csc(Cc2ccccc2)n1	-0.1	0.2	18	-1.2	0.4	8
OC(COc1cccc2ccccc12)CN1CCN(c2ccccc2)CC1 (stereo not given)	x	x	x	x	x	10
Cc1ccccc1Cn1cnc2c(cnn2C(C)(C)C)c1=O	59.0*	-0.1	19	-29.4	0.0	17
CCn1ccnc1CN(C)Cc1cn(-c2cc(C)ccc2C)nc1-c1ccccc1	93.0*	7.7	16	4.2	7.4	7
O=C(NC(c1ccccc1)c1cc(Cl)c2cccnc2c1O)c1cccnc1 (stereo not given)	98.0*	-0.5	13	-1.2	0.1	8
COc1ccccc1C(O)(c1ccccc1)C(CN1CCOCC1)c1ccccc1 (stereo not given)	38.8	11.4	25	3.6	0.6	8
Cc1ccccc1CN(c1ccc(C(=O)N2CCc3ccccc3C2)cc1)S(C)(=O)=O	70.0*	4.8	9	-4.8	8.4	9
COc1ccc(Cn2cccc(NC(=O)Nc3cccc(C#N)c3)c2=O)cc1	-1.5	2.4	18	2.6	0.2	36
CCCC(c1nnnn1CC(=O)OCC)N(Cc1cc2c(C)cc(C)cc2[nH]c1=O)C1CCCC1 (stereo not given)	54.9*	11.1	9	-3.6	3.1	8
CCN(CC)CCCNC1=C(Cl)C(=O)c2ccccc2C1=O	99.8*	1.3	20	-0.1	0.4	6
COc1cccc(/C=C/c2ccncc2)c1OC	85.8*	6.2	11	-8.1	1.7	15
CC(C)n1c(NCc2cc(Cl)ccc2O)nc2ccccc21	65.9*	3.9	25	7.8	0.6	4
Cc1cccc(NC(=O)CCc2ccc(S(=O)(=O)NC3CCCCC3)cc2)c1	-1.5	0.5	57	-4.7	0.0	9
Cc1cc(NCCCn2ccnc2)n2ncc(-c3ccc(Cl)cc3)c2n1	99.9*	8.8	17	-10.0	1.6	30
O=C(NC1(C(F)(F)F)N=C2SCCN2C1=O)c1ccccc1 (stereo not given)	0.7	-0.2	24	-1.8	-0.1	5
SMILES	L major viab	ABCG2 inh	GSH bead fluor	PKD1 kinase inh	ABCB1 inh	Avidin bead fluor
Fc1ccc(N2CCN(Cc3ccccn3)CC2)cc1	-2.1	-2.1	12	-1.9	-0.1	11
O=C(CN1CCCCCCC1)NC(=O)NC1CCCCC1	57.5*	0.9	13	1.8	-0.1	11
Cc1cc(C)c(NC(=S)NCCCSC2CCCCC2)c(C)c1	57.1*	5.1	19	-11.2	-0.2	6
COc1ccc(/C=C2\CCc3ccccc3C2=O)cc1Cn1nc(C)cc1C	74.3*	6.0	32	-0.6	2.2	6
Oc1cccc(/C=N/Nc2cc(N3CCOCC3)nc(N3CCOCC3)n2)c1	61.5*	4.5	6	1.2	0.1	10
O=S(=O)(c1ccc(Cl)cc1)N1CCC(N2CCCCCC2)CC1	96.9*	-2.3	21	-9.0	0.0	24
O=C(/C=C/c1ccc(S(=O)(=O)N2CCOCC2)cc1)NCc1ccc(Cl)cc1	17.7	4.9	6	-8.8	0.9	3
COc1cccc(/C=N/NC(=O)CNC(=O)c2ccc(S(=O)(=O)N3CCCC3)cc2)c1OC	7.4	0.6	11	-2.8	-0.2	25
O=C(N/N=C/c1ccc(-c2cccc(C(F)(F)F)c2)o1)c1ccccc1Br	9.2	7.8	30	5.4	0.3	8
COc1cc(-c2nnc(-c3ccccc3)o2)cc(OC)c1OC	8.7	1.2	18	6.7	0.4	x
CC(=O)N1CCN(CC(O)COc2ccc(OCc3ccccc3)cc2)CC1 (stereo not given)	32.1	4.0	24	-16.9	0.0	14
CC(=O)N(C(C)=O)C1=C(C#N)C2(CCCCC2)Cc2ccccc21	-0.7	5.1	14	-4.1	1.0	31
O=C(c1ccc(Cn2c(=S)[nH]c3ccccc3c2=O)cc1)N1CCN(c2ccccn2)CC1	99.8*	3.7	12	-0.8	3.7	10
C=CCc1ccc(OCC(O)CN2CCCCC2C)c(OC)c1 (stereo not given)	92.8*	2.9	15	-6.0	0.8	18
Cc1cc([N+](=O)[O-])nn1CCCC(=O)Nc1sc2c(c1C(N)=O)CCC(C)C2 (stereo not given)	69.4*	2.2	4	-6.7	0.5	14
Cc1cc2c(N=NC(=O)C3CC3c3ccccc3)c(O)[nH]c2cc1Br (stereo not given)	-12.0	2.0	6	6.6	0.1	3
Cc1c(CN(C)C)c2c(n1C)C(=O)c1ccc(Br)cc1-2	69.8*	2.7	20	23.1	0.6	3
CNC(=O)c1cc2cc(OC)ccc2n1CCN(Cc1ccccc1)Cc1ccccc1	100.2*	8.8	34	-4.6	1.3	14
CC1C/C(=N/NC(=O)c2ccc(CSc3nc4ccccc4[nH]3)cc2)CC(C)(C)C1 (stereo not given)	39.4	-12.9	6	-12.4	-0.3	13
COc1ccc2sc(/C=C/c3ccccc3O)[n+](C)c2c1	92.4*	1.1	12	-4.4	0.9	20
